# E-selectin induc – E-selectin induction in HUVECs, primary screen, imaging, HUVEC, immunofluorescence imaging, single point; P16581; normalized: neutral wells 0, TNF-alpha wells 100; activation, % at 7.58 µM; 260,000 tested, 0.37% active; AID 686992, 2013;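 active = mean E-selectin-positive cell signal at least 10% of the positive control, reached in at least 60% of replicates, without over 20% cell loss; inconclusive = no rule given, readout overlaps actives, possibly toxicity-flagged; inactive = the rest, including those meeting only one limit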
# Target sequence (P16581 whole entry, looked up): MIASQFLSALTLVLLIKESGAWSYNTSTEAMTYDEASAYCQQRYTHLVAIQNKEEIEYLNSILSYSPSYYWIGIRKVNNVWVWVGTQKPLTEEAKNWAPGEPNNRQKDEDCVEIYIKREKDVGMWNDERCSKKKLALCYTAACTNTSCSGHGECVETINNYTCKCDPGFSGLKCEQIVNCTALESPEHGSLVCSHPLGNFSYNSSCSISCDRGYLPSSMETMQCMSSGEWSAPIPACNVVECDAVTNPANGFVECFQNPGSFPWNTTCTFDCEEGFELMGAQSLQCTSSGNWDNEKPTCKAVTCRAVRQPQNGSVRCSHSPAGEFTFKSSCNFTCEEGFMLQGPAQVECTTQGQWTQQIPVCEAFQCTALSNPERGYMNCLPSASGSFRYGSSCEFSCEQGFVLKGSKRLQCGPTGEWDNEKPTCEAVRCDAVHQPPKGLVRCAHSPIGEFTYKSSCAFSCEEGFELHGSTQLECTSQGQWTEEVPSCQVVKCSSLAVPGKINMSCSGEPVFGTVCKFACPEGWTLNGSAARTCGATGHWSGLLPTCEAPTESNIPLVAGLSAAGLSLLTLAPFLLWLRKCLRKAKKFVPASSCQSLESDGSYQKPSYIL
#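 Read-out basis: % PE-positive cells; Test system: HUVEC primary endothelial cells; Technique: immunofluorescence imaging; Dosing: single-point compound dose.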
# DENV2 CPE rescue – inhibitors of DENV2 cytopathic effect, primary screen, cell-based, plate reader, single concentration. DENV2-infected cells, cytopathic effect rescue. CPE inhibition, % at 9.99 µM. 350,000 tested, 1.7% active. AID 651640, 2012; in the data active = CPE inhibition above about 20%, passing the limit was not always enough; inconclusive = no clear call, values can overlap the other calls; tested in BHK-21 cells;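 also: 0% = median of neutral control wells and 100% = median of positive control wells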
# C2C12 statin – suppressors of statin myotoxicity in C2C12 myotubes, primary screen, cell-based, single point, plate reader | C2C12 myotubes + simvastatin, ATP luminescence, 48 h; scaled: DMSO 0, geranylgeraniol control 100 | 330,000 tested, 0.78% active | rescue of ATP level, % at 7.49 µM;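 active = mean ATP rescue above about 67%, or every replicate alone reaching that limit, limit read from the data, passing the limit was not always enough; inconclusive = no clear call, values can overlap the other calls; inactive = mean under the limit and some replicate under it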;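 also: myotubes were challenged with 10 µM simvastatin during compound exposure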
# * = called active by the depositor; ? = inconclusive; · = no result shown. Rows were chosen to be rich in hits. Some 2.2% of all compounds tested hit in one or more screens of this group.
SMILES,E-selectin induc,DENV2 CPE rescue,C2C12 statin
CO[C@@H]1CC[C@H]2CCOc3ccc(C#N)cc3C(=O)N(C)C[C@@H](OC)[C@@H](C)C(=O)N(C)C[C@@H]1O2,·,-2.4,11.6
C[C@@H]1CN([C@H](C)CO)C(=O)Cc2cc(NS(=O)(=O)c3cccs3)ccc2O[C@@H]1CN(C)C(=O)Nc1ccccc1,-0.3,1.8,16.2
CCCCC1(CC)C(=O)NC(=O)NC1=Nc1ccc(OC)cc1 (centres undefined),·,·,1.7
CN1C(=O)c2cc(NC(=O)C3CCCC3)ccc2OC[C@H]2O[C@@H](CC(=O)NCC3CC3)CC[C@H]21,0.0,-2.3,-6.7
C[C@H]1CN([C@@H](C)CO)C(=O)c2cc(NC(=O)Cc3ccccc3)ccc2O[C@H]1CN(C)S(=O)(=O)c1ccccc1,-0.1,10.0,-32.2
C[C@@H]1CN([C@H](C)CO)C(=O)c2cccc(NC(=O)c3ccncc3)c2O[C@H]1CN(C)S(C)(=O)=O,·,12.0,-11.4
CNC[C@H]1OCCCC[C@@H](C)Oc2ccc(NS(C)(=O)=O)cc2C(=O)N([C@H](C)CO)C[C@@H]1C,-0.5,·,45.9
C[C@@H]1CN([C@H](C)CO)C(=O)c2cc(C3=CCCC3)cnc2O[C@H]1CN(C)C(=O)c1cccnc1,-0.2,-4.3,23.5
COc1ccc2c3c([nH]c2c1)[C@@H](CO)N(Cc1nccs1)CC31CN(C(=O)C2CCCC2)C1,0.0,28.6*,·
COC(=O)CN(c1ccc(OC)cc1)S(=O)(=O)c1ccc(OC)c(OC)c1,·,·,18.8
Cc1ccc2nc(-c3ccc(C#N)cc3)c(Cc3ccccc3C(F)(F)F)n2c1,0.2,63.0*,4.7
CCCN(C)C[C@H]1OCCCC[C@H](C)Oc2ccc(NS(=O)(=O)c3c(C)noc3C)cc2C(=O)N([C@@H](C)CO)C[C@@H]1C,-0.2,-3.7,·
CN(C)c1ccc(Cc2ccc(N(C)C)cc2)cc1,-0.2,-0.8,1.8
COc1ccc(C(=O)N2CCC(C(=O)Nc3ccc4c(c3)OCCO4)CC2)cc1,·,·,86.4*
CN1C(=O)c2cc(NC(=O)c3cc(F)cc(F)c3)ccc2OC[C@H]2O[C@@H](CC(=O)O)CC[C@@H]21,1.7,1.4,0.6
O=C(NCC[C@@H]1CC[C@@H](NC(=O)c2cccnc2)[C@H](CO)O1)Nc1ccc(F)cc1,-0.5,-11.0,-4.2
O=C(C1CCCC1)N1C[C@@H]2[C@H](c3ccccc31)[C@H](CO)N2C(=O)Cc1ccccn1,0.3,-0.3,10.0
O=C(Nc1c(C(=O)N2CCOCC2)cnn1-c1ccccc1)c1ccc([N+](=O)[O-])cc1,-0.1,3.9,5.5
COc1ccc(S(=O)(=O)N(C)C[C@H]2Oc3ccc(NC(=O)NC(C)C)cc3C(=O)N([C@@H](C)CO)C[C@H]2C)cc1,0.0,·,·
CC[C@]12c3[nH]c4ccccc4c3CCN1C(=O)C(CC(=O)NCCC1=CCCCC1)C[C@@H]2C(=O)N1CCN(C(=O)C2CC2)CC1 (some centres undefined),0.0,54.5*,-11.0
CC(C)NC(=O)N(C)C[C@@H]1OCc2cnnn2CCCC(=O)N([C@H](C)CO)C[C@@H]1C,0.4,-3.2,3.7
COc1ccccc1C(=O)N1C[C@@H]2[C@H](c3ccccc31)[C@H](CO)N2C(=O)C1CCCC1,0.8,21.8*,12.6
C[C@@H]1CN([C@@H](C)CO)C(=O)c2cc(NC(=O)Nc3ccccc3)ccc2O[C@@H]1CN(C)C(=O)Nc1ccc(C(F)(F)F)cc1,50.6*,-4.0,-23.6
COc1ccc2c3c([nH]c2c1)[C@@H](CO)N(C(=O)c1cccc(F)c1)CC31CCN(C(=O)CC2CC2)CC1,0.6,1.7,·
CCNC(=O)C[C@@H]1CC[C@@H]2[C@@H](COc3ccc(NC(=O)Nc4cccc(C)c4)cc3C(=O)N2C)O1,0.0,?,12.4
SMILES,E-selectin induc,DENV2 CPE rescue,C2C12 statin
COc1ccc(OCC(=O)NCCCn2ccnc2)cc1,2.8,-3.4,11.0
O=C(CSc1nnc(-c2ccncc2)o1)Nc1cc(Cl)ccc1C(=O)O,-0.1,39.1*,1.4
Cc1nnsc1NC(=O)OCc1ccc(C(F)(F)F)cc1,·,·,105.5*
CCCNC(=O)C(CC)NC(=O)c1ccc(C#N)cc1 (centres undefined),0.0,-10.6,19.0
C[C@@H]1CN([C@@H](C)CO)C(=O)c2cc(NC(=O)CCC(F)(F)F)ccc2O[C@@H]1CN(C)C(=O)Nc1cccc2ccccc12,-6.3,17.1,5.8
O=C(CCc1ccccc1)Nc1cccc([N+](=O)[O-])c1,·,13.2,4.3
Cc1cccc(Cc2c(C)nc3c(C(=O)NCc4ccco4)cnn3c2C)c1,·,·,106.9*
CCCC(=O)N(Cc1cc2cc(C)ccc2[nH]c1=O)c1ccccc1OC,·,·,76.1*
COc1ccc(S(=O)(=O)Nc2cc3c4c(oc3c3ccccc23)CCCC4=O)cc1,·,·,76.8*
CCCC(=O)Nc1nnc(/C=C/c2ccc(OC)cc2)s1,-0.4,-5.2,·
COc1ccc(NC(=O)CSc2nccc(C)n2)cc1,·,·,112.7*

# Screening results: PubChem BioAssay, Broad Institute
